Measured values reported in ChEMBL document CHEMBL2203287, “Synthesis and biological evaluation of novel heterocyclic derivatives of combretastatin A-4” (Bioorg Med Chem Lett, 2012).
Activity calls are given as the source filed them. The calls are words filed in the database; no cut-off is given here.

Legend:
Ovis aries = organism: Ovis aries; assay: Inhibition of sheep brain tubulin assembly at 32 uM incubated for 10 mins at 37 degC followed by 5 mins incubation at 0 degC by turbidimetry
[1] = Inhibition of sheep brain tubulin assembly compound incubated for 10 mins at 37 degC followed by 5 mins incubation at 0 degC by turbidimetry; parameters: species or system Ovis aries
HaCaT [2] = assay: Induction of microtubule depolymerization in human HaCaT cells at 10 '-6 M by confocal microscopy; format: cell-based
SKv-a [3] = assay: Induction of microtubule depolymerization in human SKv-a cells at 10 '-6 M by confocal microscopy; format: cell-based
HaCaT [4] = assay: Antiproliferative activity against human HaCaT cells assessed as cell viability by MTT assay; format: functional, cell-based
Method in brief: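 MTT read-out of metabolic activity, taken as the number of viable cells remaining after 72 h continuous exposure of cultured keratinocytes.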

HaCaT [5] = assay: Mitotic arrest in human HaCaT cells at 5 uM after 24 hrs using propidium iodide by flow cytometry; format: functional, cell-based
Method in brief: (§1)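 Exponentially growing cells given 5×10^-6 M for 24 h, with 0.5% DMSO vehicle control. Cells detached with gentle Accutase, then stained in suspension with propidium iodide 0.05 mg/mL in citrate buffer with Nonidet P40 for 1 h at 4 °C. FACS on 20,000 cells for G1/S/G2/M distribution; run in triplicate.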

SKv-a [6] = assay: Mitotic arrest in human SKv-a cells at 5 uM after 24 hrs using propidium iodide by flow cytometry; format: functional, cell-based; method in brief: as §1
[7] = Induction of morphological changes in human SKv-a cells assessed as loss of radial distribution of structured microtubules at 10 '-6 M by confocal microscopy; format: functional, cell-based
Method in brief: (§2)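 Cells were fixed and immunostained for beta-tubulin with a monoclonal antibody, then detected with goat anti-mouse FITC secondary. Confocal optical sections were taken at ×63 objective magnification. Vehicle-treated controls were imaged in parallel.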

HaCaT [8] = assay: Induction of morphological changes in human HaCaT cells assessed as cell rounding at 10 '-6 M by confocal microscopy; format: functional, cell-based; method in brief: as §2
SKv-a [9] = assay: Induction of morphological changes in human SKv-a cells assessed as cell rounding at 10 '-6 M by confocal microscopy; format: functional, cell-based; method in brief: as §2
HaCaT [10] = assay: Induction of morphological changes in human HaCaT cells assessed as loss of radial distribution of structured microtubules at 10 '-6 M by confocal microscopy; format: functional, cell-based; method in brief: as §2
HaCaT [11] = assay: Induction of morphological changes in human HaCaT cells assessed as cell detachment at 10 '-6 M by confocal microscopy; format: functional, cell-based; method in brief: as §2
SKv-a [12] = assay: Induction of morphological changes in human SKv-a cells assessed as cell detachment at 10 '-6 M by confocal microscopy; format: functional, cell-based; method in brief: as §2

Question: With COc1cc(/C=C/c2cc3ccccc3o2)cc(OC)c1OC as the compound, how does the inhibition (Ovis aries) read?
Answer: Its inhibition is 23%.

Question: Which IC50 [1] does the source give for COc1cc(/C=C\c2cc3ccccc3[nH]2)cc(OC)c1OC here?
Answer: Its IC50 is 21000 nM.

Question: Which Activity (HaCaT [2]) does the source give for COc1ccc(/C=C\c2cc(OC)c(OC)c(OC)c2)cc1O [COMBRETASTATIN A4] here?
Answer: The Activity was “Active”.

Question: And the Activity (SKv-a [3])?
Answer: The Activity was “Active”.

Question: What about the IC50 (HaCaT [4]) of the same compound?
Answer: Its IC50 is 1 nM.

Question: Which IC50 [1] does the source give for COc1cc([C@@H]2c3cc4c(cc3C[C@H]3COC(=O)[C@@H]32)OCO4)cc(OC)c1OC [DESOXYPODOPHYLLOTOXIN] here?
Answer: Its IC50 is 1700 nM.

Question: For COc1cc(/C=C/c2cc3ccccc3s2)cc(OC)c1OC, which Activity (HaCaT [5]) is on record?
Answer: The Activity was “Active”.

Question: And the IC50 [1]?
Answer: Its IC50 is 8400 nM.

Question: And the Activity (SKv-a [6])?
Answer: Its Activity is “Active”.

Question: And the Activity (HaCaT [2])?
Answer: Its Activity is “Active”.

Question: What about the Activity (SKv-a [3]) of the same compound?
Answer: The Activity was “Active”.

Question: Which Activity [7] does the source give for COc1cc(/C=C\c2cc3ccccc3s2)cc(OC)c1OC here?
Answer: Its Activity is “Active”.

Question: What about the Activity (HaCaT [8]) of the same compound?
Answer: Its Activity is “Active”.

Question: What about the Activity (HaCaT [5]) of the same compound?
Answer: Its Activity is “Active”.

Question: And the IC50 [1]?
Answer: Its IC50 is 2600 nM.

Question: What about the Activity (SKv-a [9]) of the same compound?
Answer: Its Activity is “Active”.

Question: What about the Activity (HaCaT [10]) of the same compound?
Answer: Its Activity is “Active”.

Question: And the Activity (HaCaT [11])?
Answer: The Activity was “Active”.

Question: And the Activity (SKv-a [6])?
Answer: The Activity was “Active”.

Question: And the Activity (HaCaT [2])?
Answer: The Activity was “Active”.

Question: And the Activity (SKv-a [3])?
Answer: Its Activity is “Active”.

Question: And the Activity (SKv-a [12])?
Answer: The Activity was “Active”.

Question: What about the IC50 (HaCaT [4]) of the same compound?
Answer: The IC50 was 16 nM.

Question: Which IC50 [1] does the source give for COc1cc(/C=C\c2cc3ccccc3o2)cc(OC)c1OC here?
Answer: Its IC50 is 9600 nM.

Question: With COc1cc2c(c(OC)c1OC)-c1ccc(OC)c(=O)cc1[C@@H](NC(C)=O)CC2 [COLCHICINE] as the compound, how does the Activity [7] read?
Answer: The Activity was “Active”.

Question: And the Activity (HaCaT [8])?
Answer: Its Activity is “Active”.

Question: What about the Activity (SKv-a [9]) of the same compound?
Answer: Its Activity is “Active”.

Question: What about the Activity (HaCaT [10]) of the same compound?
Answer: The Activity was “Active”.

Question: What about the Activity (HaCaT [11]) of the same compound?
Answer: The Activity was “Active”.

Question: And the Activity (HaCaT [2])?
Answer: Its Activity is “Active”.

Question: What about the Activity (SKv-a [3]) of the same compound?
Answer: Its Activity is “Active”.

Question: And the Activity (SKv-a [12])?
Answer: The Activity was “Active”.

Question: What about the IC50 (HaCaT [4]) of the same compound?
Answer: The IC50 was 12 nM.
